Compounds with a hit are over-represented: about 2.5% of the library has one in this group of screens.
SENP8 block-1: human SENP8 protease inhibitors, primary screen, biochemical, fluorescence, Nedd8 protein substrate, uHTS | 0.64% of 360,000 active | Sentrin-specific protease 8 (Homo sapiens), Q96LD8 | inhibition, % at 20 µM | recombinant SENP8; in the data active means inhibition mostly above about 40%, no sharp cut-off; inactive means mostly below about 27%
Target sequence (Q96LD8 whole entry, looked up): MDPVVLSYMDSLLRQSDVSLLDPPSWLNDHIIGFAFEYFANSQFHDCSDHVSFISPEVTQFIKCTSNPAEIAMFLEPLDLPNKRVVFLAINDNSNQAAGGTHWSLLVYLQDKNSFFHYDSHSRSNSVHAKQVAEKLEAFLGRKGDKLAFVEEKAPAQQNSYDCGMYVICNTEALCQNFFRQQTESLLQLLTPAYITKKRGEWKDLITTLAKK
SENP7 block: SENP7 protease inhibitors, primary screen, biochemical, luminescence, uHTS. 1.5% of 330,000 active. inhibition, % at 5 µM. Sentrin-specific protease 7 (Homo sapiens), Q9BQF6. recombinant SENP7, Z-RLRGG-aminoluciferin luminescence, 40 min;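 active means inhibition above about 50% at the single test dose, limit read from the data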;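 further: plate controls were DMSO with enzyme for no effect and no enzyme buffer wells for full effect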
Target sequence (Q9BQF6 706-1050 limits assumed): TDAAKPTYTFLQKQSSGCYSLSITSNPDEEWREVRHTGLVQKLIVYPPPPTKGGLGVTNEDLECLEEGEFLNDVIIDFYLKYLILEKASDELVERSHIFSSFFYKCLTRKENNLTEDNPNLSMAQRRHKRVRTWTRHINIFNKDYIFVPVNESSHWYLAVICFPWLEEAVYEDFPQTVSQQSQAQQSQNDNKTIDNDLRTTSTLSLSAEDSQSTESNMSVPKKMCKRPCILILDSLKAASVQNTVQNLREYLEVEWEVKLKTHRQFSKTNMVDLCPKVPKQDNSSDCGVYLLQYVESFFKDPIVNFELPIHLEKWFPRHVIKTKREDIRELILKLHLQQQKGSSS
SENP6 block: SENP6 protease inhibitors, primary screen, biochemical, luminescence, uHTS | Sentrin-specific protease 6 (Homo sapiens), Q9GZR1 | Recombinant SENP6 catalytic domain, aminoluciferin luminescence | inhibition, % at 10 µM | 1.8% of 330,000 active | AID 2599, 2010;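 active means inhibition above about 50% at the single tested dose, limit read from the data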;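 further: plate controls were DMSO wells with enzyme for no effect and DMSO wells lacking enzyme for full effect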
SENP1 FRET inh: human SENP1 catalytic domain inhibitors, primary screen, biochemical, FRET, uHTS; Sentrin-specific protease 1 (Homo sapiens), Q9P0U3; recombinant SENP1 catalytic domain, CyPet-SUMO1-YPet FRET cleavage; inhibition, % at 10 µM; 0.21% of 360,000 active; AID 624204, 2012;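 active means inhibition at least 30% at 10 µM, raw YFP signal under a set limit, fluorescence ratio 0.5 to 1.5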;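 further: 0% = enzyme with DMSO and 100% = no enzyme wells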
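Controls: no-enzyme wells low, DMSO-plus-enzyme wells high control. Test system: human recombinant His6-tagged SENP1 catalytic domain enzyme. Reagent: SFCypet-SUMO1-SFYpet FRET protein substrate, 25 nM final. Doses: one dose per compound, 10 µM, 0.5% DMSO. Detection: FRET, CFP and YFP emission. Timing: 50 min reaction at room temperature.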
SENP8 block-2: SENP8 protease inhibitors, primary screen, biochemical, luminescence; Sentrin-specific protease 8 (Homo sapiens), Q96LD8; purified SENP8, Z-RLRGG-aminoluciferin cleavage; inhibition, % at 10 µM; 1.2% of 330,000 active; AID 2540, 2010; in the data active means inhibition above about 50%
Active calls of the source: *; . = no result given.

SMILES	SENP8 block-1	SENP7 block	SENP6 block	SENP1 FRET inh	SENP8 block-2
CCN(CC)S(=O)(=O)c1ccc(O)c(NC(=O)COc2ccc(S(=O)(=O)N3CCOCC3)cc2)c1	-143.5	.	.	-1.5	.
COc1ccc(C(=O)NCCc2nnc3ccc(SCC(=O)N4CCCC4)nn23)cc1	0.0	-4.0	-1.6	2.6	-0.2
O=C(N/N=C\c1cc(Cl)ccc1O)c1ccc(S(=O)(=O)N2CCCCC2)cc1	8.7	6.6	9.2	51.0*	0.8
Cc1oc2c(c1C(=O)NCc1cccnc1)C(=O)c1ccccc1C2=O	.	73.6*	84.3*	.	48.6
O=C(NCc1ccncc1)c1csc([C@@H]2O[C@H](CO)[C@@H](O)[C@H]2O)n1	1.2	.	.	-1.2	.
O=C(O)c1cccc(NC(=O)c2ccc3c(c2)C(=O)N(Cc2ccco2)C3=O)c1	7.9	88.1*	88.8*	2.8	84.1*
CCCCNC(=O)C1c2ccccc2OCC(=O)N1CCc1c[nH]c2ccccc12 (stereo not drawn)	13.5	.	.	0.7	.
CCN(CC)CC(=O)Nc1cccc2c1C(=O)c1ccccc1C2=O	40.1*	0.1	1.4	8.4	-4.0
CC(=O)NC(c1ccccc1)c1cc([N+](=O)[O-])c2cccnc2c1O (stereo not drawn)	52.5*	6.7	9.2	-0.9	5.1
CCC(=O)Nc1cccc(-c2nc3ccccc3o2)c1	-8.6	-7.2	-16.3	3.1	-14.8
Cc1ccc(C(=O)N(CC(=O)NC2CCCC2)c2ccccc2F)s1	22.6	.	.	0.0	.
O=C(O)c1ccc(-c2nc(-c3ccccc3)cs2)cc1	-86.7	89.1*	97.1*	2.8	92.0*
CC1CCc2ccccc2N1C(=N)N(C)C (stereo not drawn)	8.6	12.1	-17.5	1.3	0.0
O=C(COc1ccc2c(c1)CCC2)NCc1ccccc1	10.9	-6.7	5.2	-1.0	-3.4
CC(C)c1ccc(NC2CCCN(C(=O)CSc3nncn3C)C2)cc1 (stereo not drawn)	3.0	0.9	-10.5	1.8	1.1
COc1cc(C)cc(C(=O)O)c1C1=C(O)c2cccc(O)c2C(=O)C1=O	55.2*	5.1	-2.8	-3.9	3.9
O=C(c1cccn2c(=O)c3ccccc3nc12)N1CCN(c2ccccn2)CC1	-244.7	2.4	1.1	-24.8	2.6
NC1=C(Cl)C(=O)c2ccccc2C1=O	82.9*	.	.	-1.4	.
COc1ccc(CCNC(=O)CN2C(=O)C(=O)N(C3CCCC3)C2=O)cc1OC	5.5	7.2	4.4	2.1	3.7
OCCNCc1cc(Br)ccc1OCc1ccc(Cl)cc1	15.5	-7.7	-4.7	-0.1	-11.1
Cc1ccc(/C=N/Nc2ccccn2)s1	-19.5	4.8	17.0	-0.1	6.3
CNc1nc2cc([N+](=O)[O-])c([N+](=O)[O-])cc2nc1NC	11.1	.	.	43.2*	.
O=C(NC(=S)Nc1ccccc1[N+](=O)[O-])c1ccccc1	17.6	-15.0	-20.6	0.5	-6.7
CC(=O)NN1C(=O)/C(=C\c2ccc(Br)o2)SC1=S	29.4	5.4	-7.3	55.0*	9.3
Oc1ccc(C(c2nnnn2CCc2ccccc2)N2CCN(c3nc4ccccc4s3)CC2)cc1 (stereo not drawn)	0.4	-1.1	-1.2	1.6	-1.8
SMILES	SENP8 block-1	SENP7 block	SENP6 block	SENP1 FRET inh	SENP8 block-2
CC(=O)c1ccc(NC(=O)CSc2nnc(-c3ccco3)c(-c3ccco3)n2)cc1	44.8*	17.1	1.8	15.1	8.7
COc1cccc2cc(-c3ccccc3)c(=O)oc12	-74.4	75.0*	42.0	1.5	65.8*
CC(/C=N/N1CCN(c2ccccn2)CC1)=C\c1ccccc1	2.0	62.9*	58.9*	2.8	31.1
O=C(O)C1Nc2c(O)cc(Cl)c([N+](=O)[O-])c2C2C=CCC12 (stereo not drawn)	45.9*	8.7	-33.5	14.7	7.6
COC(=O)[C@]12CCCCC=C1N(CCc1ccc(OC)c(OC)c1)C(=O)[C@H](CC(=O)N1CCC(c3ccccc3)CC1)C2	8.2	.	.	0.1	.
CCN(CC)c1ccc(NC(=O)Nc2ccc(C(C)=O)cc2)cc1	10.1	-1.8	29.8	2.3	-2.9
COc1cc(C2C3=C(COC3=O)Oc3cc4c(cc32)OCO4)cc(OC)c1OC (stereo not drawn)	43.5*	.	.	0.2	.
CCOc1ccc(N(C(C)=O)c2nc(C)cc(C)c2C#N)cc1	9.3	-11.3	-4.4	1.4	-5.5
C=CCc1ccc(OCCCCOc2ccc(C(=O)O)cc2)c(OC)c1	9.5	-9.0	-5.2	1.3	-8.4
CCCNc1nc(N)nc(-c2cc(Cl)ccc2OC)n1	14.7	-1.8	0.8	1.9	-8.5
CC(=O)NC(c1cccs1)c1cc([N+](=O)[O-])c2cccnc2c1O (stereo not drawn)	45.3*	.	.	-4.8	.
O=C1N/C(=N\S(=O)(=O)Cc2ccccc2)S/C1=C/c1cccc([N+](=O)[O-])c1	15.3	4.1	9.3	-1.1	-13.8
CCC(=O)N1CCN=C1SCc1cccc(C(F)(F)F)c1	-3.5	31.7	-22.9	2.2	-12.9
CCCCc1nnc(NC(=O)C2CC(=O)N(Cc3ccccc3)C2)s1 (stereo not drawn)	-6.9	-12.7	-12.1	-3.5	-9.1
Fc1ccc2c(c1)C(c1ccc(N3CCOCC3)cc1)=NNC(c1cccs1)=N2	-141.0	2.8	-5.3	42.3*	-1.7
COc1ccccc1N1CCN(/N=C/C(Cl)=C/c2ccccc2)CC1	14.1	45.4	71.8*	1.2	57.1*
COC/C=C/C1=CC2=CC(=O)C(C)(OC(=O)c3cnc4ccccc4n3)C(=O)C2=CN1CC1CC1 (stereo not drawn)	44.0*	17.6	8.2	-13.4	-2.7
COc1ccc(N(/N=C2\Sc3ccccc3C2=O)C(C)=O)cc1	51.6*	.	.	2.7	.
COc1ccccc1OCCCCNC(C)(C)C	10.2	-7.1	-24.9	0.3	3.1
Cc1ccc(Cl)cc1Nc1nc(-c2sc(NC(=O)c3ccccc3)nc2C)cs1	.	-0.1	50.9*	.	27.0
COc1ccc(/C=C2/C(=O)N(c3ccccc3)N=C2C)cc1OC	74.8*	30.3	13.1	3.4	2.0
COc1cccc(-c2cnc(C(O)c3ccc(OC)c(F)c3)[nH]2)c1 (stereo not drawn)	2.3	.	.	-0.6	.
O=[N+]([O-])c1ccccc1NCCOc1ccccc1	16.4	73.3*	82.3*	0.8	59.9*
O=[N+]([O-])c1ccc(O)c(/C=N/NC2=NS(=O)(=O)c3ccccc32)c1	-102.7	94.7*	86.2*	-23.0	82.4*
NS(=O)(=O)c1ccc(N=Nc2ccc(=O)[nH]c2O)cc1	63.8*	.	.	-9.0	.
SMILES	SENP8 block-1	SENP7 block	SENP6 block	SENP1 FRET inh	SENP8 block-2
Cc1ccc2cc(NC(=O)CC(CC(=O)O)c3ccccc3)ccc2n1 (stereo not drawn)	-17.0	6.5	-20.7	1.8	8.1
O=C(CSc1nnc(-c2ccco2)c(-c2ccco2)n1)c1ccccc1	4.6	-5.4	-4.1	-1.7	-6.4
Cc1ccc(OC(=O)c2cccc([N+](=O)[O-])c2)c(-n2nc3ccccc3n2)c1	15.8	90.0*	93.0*	-2.7	86.7*
Cc1cc(=O)oc2cc(OCC(=O)NCCc3c[nH]c4ccc(F)cc34)ccc12	-34.5	-4.6	-16.8	1.7	10.5
COc1ccc(NC(=O)c2cc3ccccc3o2)cc1OC	0.8	6.9	4.0	0.7	-7.9
COc1cccc(-c2nc(-c3ccc(Br)o3)no2)c1	10.0	84.0*	84.8*	0.4	72.4*

Compound activity (PubChem)
